Reference: PMC11789357 (Journal of Translational Medicine, 2025)
pKd: −log10 of the molar value. Blank lines part the entries; values can stand above or below the compound they belong to.

Legend:
[1] = target: EPOR extracellular domain-IgFc construct (UniProt P19235); experiment: SPR
UT-7 cells [2] = experiment: CellTiter-Glo cell proliferation / survival assay; type: cell-based, human; details: medium without EPO; matched doses 1000 ng/mL (20 nM) vs 4 U/mL, 200 ng/mL (4 nM) vs 0.8 U/mL
BaF3-hEPOR cells = experiment: Western blot of EPOR downstream signaling; type: cell-based, murine; details: 10 min treatment, monitored 4 days
Summary of the method: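 They were exposed 10 min, pelleted, and resuspended in EPO-free medium. Lysates were taken at 0 min, 30 min, 1 h, 4 h and 1–4 days. Western blots on 4–20% gels were probed for p-ERK1/2 and p-STAT5.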

[3] = Single-dose PK study in healthy BALB/c mice; type: in vivo, mouse; details: SC 0.08 mg/kg single dose
Summary of the method: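 Female BALB/c mice received a single sc injection of test compound or peptide dimer. Blood was sampled at several times over 14 days, and serum drug level was measured by MSD immunoassay. Mean concentration–time curves gave Tmax, Cmax, t1/2, AUC0-t, AUC0-∞ and MRT.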

UT-7 cells [4] = details: ref [21], [23]; cited from earlier work

Chain of UniProt P19235 (P19235 25-250): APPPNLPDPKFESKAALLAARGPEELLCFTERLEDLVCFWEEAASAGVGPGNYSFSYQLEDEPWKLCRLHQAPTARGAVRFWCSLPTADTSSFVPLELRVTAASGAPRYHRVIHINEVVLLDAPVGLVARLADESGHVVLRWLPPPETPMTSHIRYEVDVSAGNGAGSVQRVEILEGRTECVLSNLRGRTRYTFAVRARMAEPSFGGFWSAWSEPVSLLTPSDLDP

- pKd [1]: 9.55
Compound: Pegmolesatide (peptide)

Compound: rHuEPO (ESPO 3000): recombinant human erythropoietin product ESPO 3000, Kyowa Kirin
- UT-7 cell proliferation under continuous treatment (UT-7 cells [2]): maintained cell proliferation over 7 consecutive days of treatment
- Phosphorylation levels of ERK1/2 MAPK and STAT5 after withdrawal (BaF3-hEPOR cells): showed a decline

Compound: CC(=O)NCC(=O)NCC(=O)N[C@H](C(=O)N[C@@H](Cc1ccc(O)cc1)C(=O)N[C@@H](CO)C(=O)N[C@H]1CSSC[C@@H](C(=O)N[C@@H](CCCNC(=N)N)C(=O)N2CCC[C@H]2C(=O)N[C@@H](CCC(N)=O)C(=O)N[C@@H](CCCNC(=N)N)C(=O)NCC(=O)NCCC(=O)N[C@@H](CCCCNC(=O)CN(CC(=O)NCCCC[C@H](NC(=O)CCNC(=O)CNC(=O)[C@H](CCCNC(=N)N)NC(=O)[C@H](CCC(N)=O)NC(=O)[C@@H]2CCCN2C(=O)[C@H](CCCNC(=N)N)NC(=O)[C@@H]2CSSC[C@H](NC(=O)[C@H](CO)NC(=O)[C@H](Cc3ccc(O)cc3)NC(=O)[C@@H](NC(=O)CNC(=O)CNC(C)=O)[C@@H](C)O)C(=O)N[C@@H](Cc3c[nH]cn3)C(=O)N[C@@H](Cc3ccccc3)C(=O)NCC(=O)N[C@@H](C)C(=O)N[C@@H](CC(C)C)C(=O)N[C@@H]([C@@H](C)O)C(=O)N[C@@H](Cc3c[nH]c4ccccc34)C(=O)N[C@@H](C(C)C)C(=O)N2)C(N)=O)C(=O)CCN)C(N)=O)NC(=O)[C@H](C(C)C)NC(=O)[C@H](Cc2c[nH]c3ccccc23)NC(=O)[C@H]([C@@H](C)O)NC(=O)[C@H](CC(C)C)NC(=O)[C@H](C)NC(=O)CNC(=O)[C@H](Cc2ccccc2)NC(=O)[C@H](Cc2c[nH]cn2)NC1=O)[C@@H](C)O [Peptide dimer]
- Phosphorylation levels of ERK1/2 MAPK and STAT5 after withdrawal (BaF3-hEPOR cells): showed a decline
- Serum concentration [3]: mostly below detection limits

Compound: rHuEPO: recombinant human erythropoietin, as cited from literature
- Rate of internalization of the rHuEPO-receptor complex (UT-7 cells [4]): 3.6 per hour
- Time to lysosomal degradation post-internalization (UT-7 cells [4]): 15 to 20 min
